Source: ChEMBL document CHEMBL1144710, “epigenetic multiple ligands: mixed histone/protein methyltransferase, acetyltransferase, and class III deacetylase (sirtuin) inhibitors” (J Med Chem, 2008)
Activity calls are given as the source filed them.

Legend:
U-937 [1] = experiment: Inhibition of histone H4R3 methylation in human U937 cells at 50 uM after 24 hrs; assay type: functional, cell-based
Outline: (§1)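 U937 cells treated at 50 µM for 24 h. Histones extracted with Triton buffer, then 0.2 M HCl overnight at 4 °C. 3–10 µg run on 15% SDS-PAGE and immunoblotted with anti-monomethyl-H3K4, monomethyl-H4R3 or dimethyl-H3R17 (1:500, overnight 4 °C), ECL detection. Loading controls: total H4 (H3K4), Ponceau Red (Arg marks).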

U-937 [2] = experiment: Inhibition of histone H3R17 methylation in human U937 cells at 50 uM after 24 hrs; assay type: functional, cell-based; outline: as §1
RmtA = RmtA (Emericella nidulans, UniProt Q5VLE3); experiment: Inhibition of Aspergillus nidulans RmtA
RmtA, sequence (Q5VLE3 whole entry, the tested form may be a part): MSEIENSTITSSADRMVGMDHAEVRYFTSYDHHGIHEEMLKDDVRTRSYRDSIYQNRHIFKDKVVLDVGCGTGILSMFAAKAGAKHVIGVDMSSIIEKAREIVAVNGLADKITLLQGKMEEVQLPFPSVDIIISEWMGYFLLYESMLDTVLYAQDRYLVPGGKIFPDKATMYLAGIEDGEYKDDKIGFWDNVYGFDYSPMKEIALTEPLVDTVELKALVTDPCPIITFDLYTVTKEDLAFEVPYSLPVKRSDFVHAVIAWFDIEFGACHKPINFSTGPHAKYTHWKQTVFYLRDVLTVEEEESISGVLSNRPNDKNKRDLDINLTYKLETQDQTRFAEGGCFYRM
Outline: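 Enzyme was GST-RmtA fusion expressed in E. coli BL21 and glutathione-affinity purified (500 ng), preincubated with compound for 15 min at room temperature. Then 20 µg chicken erythrocyte core histones and 0.55 µCi [3H]AdoMet were added, 30 min at 30 °C. Stopped with 25% TCA, filtered, counted by liquid scintillation.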

U-937 [3] = experiment: Inhibition of histone H3K4 methylation in human U937 cells at 50 uM after 24 hrs; assay type: functional, cell-based; outline: as §1

**Q.** Which results are given for O=C(CCCC(=O)Nc1cc(Br)c(O)c(Br)c1)Nc1cc(Br)c(O)c(Br)c1?
**A.** Activity (U-937 [1]): Active; Activity (U-937 [2]): Active; IC50 (RmtA): 173 µM

**Q.** What does the source list for O=C(/C=C/c1ccc(O)cc1Br)/C=C/c1ccc(O)cc1Br?
**A.** Activity (U-937 [1]): Active; Activity (U-937 [3]): Active; Activity (U-937 [2]): Active; IC50 (RmtA): 114 µM

**Q.** What does the source list for O=C(/C=C/c1ccc(O)c(F)c1)/C=C/c1ccc(O)c(F)c1?
**A.** Activity (U-937 [1]): Active; Activity (U-937 [3]): Active; Activity (U-937 [2]): Active; IC50 (RmtA): 169 µM

**Q.** How did the Activity (U-937 [1]) turn out when O=C(/C=C/c1cc(Br)c(O)c(Br)c1)c1ccccc1 was run?
**A.** The Activity was “Active”.

**Q.** What about the Activity (U-937 [3]) of the same molecule?
**A.** The Activity was “Active”.

**Q.** And the Activity (U-937 [2])?
**A.** The Activity was “Active”.

**Q.** And the IC50 (RmtA)?
**A.** The IC50 was 115 µM.

**Q.** Which results are given for O=C(/C=C/c1ccc(O)c(Br)c1)c1ccccc1?
**A.** Activity (U-937 [1]): Active; Activity (U-937 [3]): Active; Activity (U-937 [2]): Active; IC50 (RmtA): 190 µM

**Q.** For O=C(NCCNC(=O)c1cc(Br)c(O)c(Br)c1)c1cc(Br)c(O)c(Br)c1, which Activity (U-937 [1]) is on record?
**A.** Its Activity is “Active”.

**Q.** What about the Activity (U-937 [2]) of the same molecule?
**A.** Its Activity is “Active”.

**Q.** And the IC50 (RmtA)?
**A.** Its IC50 is 89.7 µM.

**Q.** O=C(NCCCNC(=O)c1cc(Br)c(O)c(Br)c1)c1cc(Br)c(O)c(Br)c1 was tested. Which Activity (U-937 [1]) did it give?
**A.** The Activity was “Active”.

**Q.** And the Activity (U-937 [2])?
**A.** The Activity was “Active”.

**Q.** And the IC50 (RmtA)?
**A.** Its IC50 is 75.4 µM.

**Q.** Which Activity (U-937 [1]) does the source give for O=C(CC(=O)Nc1cc(Br)c(O)c(Br)c1)Nc1cc(Br)c(O)c(Br)c1 here?
**A.** The Activity was “Active”.

**Q.** What about the Activity (U-937 [2]) of the same molecule?
**A.** The Activity was “Active”.

**Q.** And the IC50 (RmtA)?
**A.** Its IC50 is 102 µM.

**Q.** With CN1C/C(=C\c2ccc(O)c(Br)c2)C(=O)/C(=C/c2ccc(O)c(Br)c2)C1 as the molecule, how does the Activity (U-937 [1]) read?
**A.** Its Activity is “Active”.

**Q.** What about the Activity (U-937 [3]) of the same molecule?
**A.** Its Activity is “Active”.

**Q.** What about the Activity (U-937 [2]) of the same molecule?
**A.** Its Activity is “Active”.

**Q.** And the IC50 (RmtA)?
**A.** The IC50 was 162 µM.

**Q.** How did the Activity (U-937 [1]) turn out when O=C(/C=C/c1ccc(O)c([N+](=O)[O-])c1)/C=C/c1ccc(O)c([N+](=O)[O-])c1 was run?
**A.** The Activity was “Active”.

**Q.** What about the Activity (U-937 [3]) of the same molecule?
**A.** Its Activity is “Active”.

**Q.** What about the Activity (U-937 [2]) of the same molecule?
**A.** Its Activity is “Active”.

**Q.** What about the IC50 (RmtA) of the same molecule?
**A.** Its IC50 is 249 µM.

**Q.** O=C1/C(=C/c2cc(Br)c(O)c(Br)c2)Cc2ccccc2/C1=C\c1cc(Br)c(O)c(Br)c1 was tested. Which Activity (U-937 [1]) did it give?
**A.** The Activity was “Active”.

**Q.** And the Activity (U-937 [3])?
**A.** The Activity was “Active”.

**Q.** What about the Activity (U-937 [2]) of the same molecule?
**A.** Its Activity is “Active”.

**Q.** And the IC50 (RmtA)?
**A.** The IC50 was 37 µM.

**Q.** With O=C(Nc1cc(Br)c(O)c(Br)c1)C(=O)Nc1cc(Br)c(O)c(Br)c1 as the molecule, how does the Activity (U-937 [1]) read?
**A.** Its Activity is “Active”.

**Q.** What about the Activity (U-937 [2]) of the same molecule?
**A.** Its Activity is “Active”.

**Q.** What about the IC50 (RmtA) of the same molecule?
**A.** The IC50 was 32.6 µM.

**Q.** With O=C(/C=C/c1ccc(O)c(C(=O)O)c1)/C=C/c1ccc(O)c(C(=O)O)c1 as the molecule, how does the Activity (U-937 [1]) read?
**A.** The Activity was “Active”.

**Q.** What about the Activity (U-937 [3]) of the same molecule?
**A.** The Activity was “Active”.

**Q.** What about the Activity (U-937 [2]) of the same molecule?
**A.** Its Activity is “Active”.

**Q.** And the IC50 (RmtA)?
**A.** Its IC50 is 55 µM.

**Q.** Which Activity (U-937 [1]) does the source give for O=C1/C(=C/c2cc(Br)c(O)c(Br)c2)CN(Cc2ccccc2)C/C1=C\c1cc(Br)c(O)c(Br)c1 here?
**A.** Its Activity is “Active”.

**Q.** And the Activity (U-937 [3])?
**A.** The Activity was “Active”.

**Q.** What about the Activity (U-937 [2]) of the same molecule?
**A.** The Activity was “Active”.

**Q.** And the IC50 (RmtA)?
**A.** The IC50 was 210 µM.

**Q.** CN1C/C(=C\c2ccc(O)c(Br)c2)C(=O)/C(=C/c2cc(Br)c(O)c(Br)c2)C1 was tested. Which Activity (U-937 [1]) did it give?
**A.** Its Activity is “Active”.

**Q.** And the Activity (U-937 [3])?
**A.** The Activity was “Active”.

**Q.** And the Activity (U-937 [2])?
**A.** Its Activity is “Active”.

**Q.** And the IC50 (RmtA)?
**A.** Its IC50 is 123 µM.

**Q.** How did the Activity (U-937 [1]) turn out when CN1C2CCC1/C(=C\c1cc(Br)c(O)c(Br)c1)C(=O)/C2=C/c1cc(Br)c(O)c(Br)c1 was run?
**A.** Its Activity is “Active”.

**Q.** What about the Activity (U-937 [3]) of the same molecule?
**A.** The Activity was “Active”.

**Q.** What about the Activity (U-937 [2]) of the same molecule?
**A.** The Activity was “Active”.

**Q.** What about the IC50 (RmtA) of the same molecule?
**A.** The IC50 was 84 µM.

**Q.** What does the source list for O=C(NCCCCNC(=O)c1cc(Br)c(O)c(Br)c1)c1cc(Br)c(O)c(Br)c1?
**A.** Activity (U-937 [1]): Active; Activity (U-937 [2]): Active; IC50 (RmtA): 616 µM

**Q.** Which results are given for Cc1cc(/C=C/C(=O)/C=C/c2cc(C)c(O)c(C)c2)cc(C)c1O?
**A.** Activity (U-937 [1]): Active; Activity (U-937 [3]): Active; Activity (U-937 [2]): Active; IC50 (RmtA): 206 µM

**Q.** Which results are given for O=C(CCC(=O)Nc1cc(Br)c(O)c(Br)c1)Nc1cc(Br)c(O)c(Br)c1?
**A.** Activity (U-937 [1]): Active; Activity (U-937 [2]): Active; IC50 (RmtA): 156 µM

**Q.** Which results are given for CC(C)(C(=O)/C=C/c1cc(Br)c(O)c(Br)c1)C(=O)/C=C/c1cc(Br)c(O)c(Br)c1?
**A.** Activity (U-937 [1]): Active; Activity (U-937 [2]): Active; IC50 (RmtA): 156 µM
